Consider 1 compound from ChEMBL document CHEMBL4765307, “Design, synthesis and biological activity of novel 2,3,4,5-tetra-substituted thiophene derivatives as PI3Kα inhibitors with potent antitumor activity” (Eur J Med Chem, 2020).

For series [1], the target named is Serine/threonine-protein kinase mTOR (Homo sapiens, UniProt P42345). As to the kind of experiment: Inhibition of N-terminal FLAG-tagged human recombinant mTOR (1362 to end residues) using ULight-4E-BP1 (Thr37/46) peptide as substrate incubated for 1 hr in presence of ATP by Lance Ultra assay. The essentials: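 ULight-4E-BP1 (Thr37/46) peptide with 13 µM ATP; 1 h at room temperature. Stopped with EDTA quench buffer plus Eu-anti-phospho-4E-BP1, 15 min shake and 60 min equilibration, TR-FRET read. IC50 from inhibition curves; average of at least two runs.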

In the next series the test system is NCI-H1975. As to the kind of experiment: Antiproliferative activity against human NCI-H1975 cells harboring PIK3CA mutation assessed as reduction in cell viability after 3 days by CellTiter-Glo luminescence assay. In kind it is functional, cell-based. The conditions noted are these: NCI-H1975, 72 h. The procedure, abridged:
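ATCC lines, 10% FBS: T47D, H1975, H460 in RPMI1640; U87MG in DMEM; A549 in F12K. Seeded 3×10^3 per well the day before, exposed to 3-fold serial dilutions or DMSO for 3 days at 37 °C, 5% CO2; CellTiter-Glo luminescence.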
Background: Cellular ATP, detected with luciferase, serves as a proxy for viable cell number.

Series [2] is described as follows: Apparent permeability across apical to basolateral side in human Caco2 cells at 2 uM incubated for 2 hrs by LC-MS/MS analysis. In kind it is ADME, cell-based. The conditions noted are these: Caco-2. The essentials: (§1)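 Caco-2 monolayers grown 21–28 days; compound 2 µM both directions in duplicate, DMSO <1%; 2 h at 37 °C, 5% CO2 without shaking. Donor and receiver levels by LC/MS/MS; integrity by lucifer yellow. Papp = (dCr/dt)×Vr/(A×C0); efflux ratio = Papp(B-A)/Papp(A-B).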

A short description of series [3]: Apparent permeability across basolateral to apical side in human Caco2 cells at 2 uM incubated for 2 hrs by LC-MS/MS analysis. In kind it is ADME, cell-based. The conditions noted are these: Caco-2. The procedure, abridged:
as §1
Background: Passage across Caco-2 layers is used to estimate intestinal permeability.

Series [4] can be described thus: Efflux ratio of permeability from basolateral to apical over apical to basolateral side in human Caco2 cells at 2 uM incubated for 2 hrs by LC-MS/MS analysis. In kind it is ADME, cell-based. The conditions noted are these: Caco-2. The procedure, abridged: as §1
A further series addresses CYP2D6 (Homo sapiens, UniProt P10635). As to the kind of experiment: Inhibition of CYP2D6 in human liver microsomes using dextromethorphan as substrate at 10 uM preincubated for 10 mins followed by incubation with NADPH for 10 mins by LC- MS/MS analysis. It counts as ADME. Particulars: probe dextromethorphan, time 20 min. The essentials:
(§2)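 Human liver microsomes 0.25 mg/mL with probe substrate (CYP1A2 10 µM phenacetin; CYP2D6 5 µM dextromethorphan; CYP3A4 2 µM midazolam), test compound 10 µM; 10 min preincubation at 37 °C, NADPH added (final 10 mM), 10 min at 37 °C; stopped with cold acetonitrile containing internal standards; LC-MS/MS.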
(In general: Microsomes from liver hold many membrane-bound enzymes, among them those of drug oxidation.)

The next series addresses CYP3A4 (Homo sapiens, UniProt P08684). The series is described as follows: Inhibition of CYP3A4 in human liver microsomes using midazolam as substrate at 10 uM preincubated for 10 mins followed by incubation with NADPH for 10 mins by LC- MS/MS analysis. Particulars: probe midazolam, time 20 min. It counts as ADME. The essentials: as §2
Series [5] can be described thus: Half life in Sprague-Dawley rat at 5 mg/kg, iv measured after 24 hrs by LC-MS/MS analysis. The conditions noted are these: in vivo. In kind it is ADME, organism-based. The procedure, abridged: (§3)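 Male SD rats (n=6), single 5 mg/kg intravenous dose; heparinised blood at 0.083–24 h, centrifuged at 4 °C; plasma quantified by LC–MS/MS; noncompartmental parameters.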

Series [6] is described as follows: Volume of distribution in Sprague-Dawley rat at 5 mg/kg, iv measured after 24 hrs by LC-MS/MS analysis. It counts as ADME, organism-based. Particulars: in vivo. The procedure, abridged:
as §3

The nature of series [7]: Cmax in Sprague-Dawley rat at 5 mg/kg, iv measured after 24 hrs by LC-MS/MS analysis. The conditions noted are these: in vivo. On the set-up: route intravenous, dose 5 mg/kg, time 24 hrs. In kind it is ADME, organism-based. The procedure, abridged: as §3
A short description of series [8]: Metabolic stability in rat liver microsomes assessed as parent compound remaining at 1 uM preincubated for 10 mins followed by incubation in phosphate buffer at pH 7.4 for 60 mins by LC-MS/MS analysis. It counts as ADME, Microsome. Particulars: time 70 min, read-out: Stabilty. The procedure, abridged:
(§4)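 Compound 1 µM with human or rat microsomes 0.5 mg/mL, preincubated 10 min at 37 °C in 100 mM potassium phosphate pH 7.4, 10 mM MgCl2; started with NADPH, sampled 0–60 min, quenched with cold acetonitrile, LC–MS/MS. A parallel no-NADPH control was run.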

For series [9], the target named is Phosphatidylinositol 4,5-bisphosphate 3-kinase catalytic subunit alpha isoform (Homo sapiens) (UniProt P42336). As to the kind of experiment: Inhibition of PI3Kalpha in human T47D cells assessed as inhibition of insulin-stimulated Akt phosphorylation at Ser473 residue at 3 uM preincubated for 2 hrs followed by incubation with insulin for 2 hrs by western blot analysis relative to control. In kind it is cell-based. Particulars: time 4.0 hrs. The procedure, abridged: (§5)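 T47D cells given compound at 37 °C for 2 h, then stimulated with 1 µg/mL insulin for 2 h; lysed in RIPA with protease/phosphatase inhibitors and 1 mM PMSF; BCA-normalised SDS-PAGE, PVDF blot probed overnight at 4 °C for total Akt and pAkt Ser473, infrared secondary detection.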

The target is the same in series [10]. As to the kind of experiment: Inhibition of PI3Kalpha in human T47D cells assessed as inhibition of insulin-stimulated Akt phosphorylation at Ser473 residue at 1 uM preincubated for 2 hrs followed by incubation with insulin for 2 hrs by western blot analysis relative to control. In kind it is cell-based. Particulars: time 4.0 hrs. The essentials: as §5
Series [11] shares this target. As to the kind of experiment: Inhibition of PI3Kalpha in human T47D cells assessed as inhibition of insulin-stimulated Akt phosphorylation at Ser473 residue at 0.1 uM preincubated for 2 hrs followed by incubation with insulin for 2 hrs by western blot analysis relative to control. In kind it is cell-based. Particulars: time 4.0 hrs. The essentials:
as §5

A short description of series [12]: Metabolic stability in human liver microsomes assessed as parent compound remaining at 1 uM preincubated for 10 mins followed by incubation in phosphate buffer at pH 7.4 for 60 mins by LC-MS/MS analysis. It counts as ADME, Microsome. Particulars: time 70 min, read-out: Stabilty. The essentials: as §4
For series [13], the target named is Voltage-gated inwardly rectifying potassium channel KCNH2 (Homo sapiens, UniProt Q12809). As to the kind of experiment: Inhibition of human ERG expressed in CHO cells assessed as inhibition of channel tail current at holding potential of -80 mV by Qpatch assay. It counts as cell-based. The procedure, abridged: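 CHO cells stably expressing hERG, QPatch in single-hole mode at room temperature, held at […]; each concentration superfused to steady-state block (three superimposable traces), washout between concentrations; cisapride as quality control.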

pIC50: −log10 of the molar value.

Sequence of Phosphatidylinositol 4,5-bisphosphate 3-kinase catalytic subunit alpha isoform (Homo sapiens) (P42336 whole entry, canonical isoform): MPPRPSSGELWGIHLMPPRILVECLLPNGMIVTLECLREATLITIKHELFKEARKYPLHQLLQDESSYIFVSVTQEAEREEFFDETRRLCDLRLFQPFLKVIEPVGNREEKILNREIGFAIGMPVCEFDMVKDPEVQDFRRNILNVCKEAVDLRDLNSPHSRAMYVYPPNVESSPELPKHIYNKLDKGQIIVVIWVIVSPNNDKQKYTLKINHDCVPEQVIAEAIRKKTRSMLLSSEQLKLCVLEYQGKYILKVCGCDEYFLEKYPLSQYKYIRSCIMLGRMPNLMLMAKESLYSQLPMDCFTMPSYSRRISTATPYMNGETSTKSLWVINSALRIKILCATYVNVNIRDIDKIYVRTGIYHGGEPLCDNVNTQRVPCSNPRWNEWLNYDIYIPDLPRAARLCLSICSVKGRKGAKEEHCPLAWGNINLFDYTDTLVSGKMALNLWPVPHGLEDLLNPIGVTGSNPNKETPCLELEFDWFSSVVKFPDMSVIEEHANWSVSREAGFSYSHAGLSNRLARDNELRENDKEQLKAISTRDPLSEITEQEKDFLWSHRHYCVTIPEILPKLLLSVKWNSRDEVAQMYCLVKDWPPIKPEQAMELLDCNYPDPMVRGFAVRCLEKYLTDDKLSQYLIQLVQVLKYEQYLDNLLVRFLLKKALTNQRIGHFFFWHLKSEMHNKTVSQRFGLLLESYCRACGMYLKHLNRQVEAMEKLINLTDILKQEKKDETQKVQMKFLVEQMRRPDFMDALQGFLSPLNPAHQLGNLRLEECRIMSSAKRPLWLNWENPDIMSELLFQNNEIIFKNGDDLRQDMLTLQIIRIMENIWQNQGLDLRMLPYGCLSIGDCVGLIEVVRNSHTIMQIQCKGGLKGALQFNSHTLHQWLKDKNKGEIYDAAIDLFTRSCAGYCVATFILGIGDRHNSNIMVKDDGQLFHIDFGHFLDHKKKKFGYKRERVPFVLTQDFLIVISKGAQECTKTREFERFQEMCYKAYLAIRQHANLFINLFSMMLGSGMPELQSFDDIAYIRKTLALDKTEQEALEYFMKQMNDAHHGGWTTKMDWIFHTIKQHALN
Sequence of Voltage-gated inwardly rectifying potassium channel KCNH2 (Q12809 whole entry, the tested form may be a part): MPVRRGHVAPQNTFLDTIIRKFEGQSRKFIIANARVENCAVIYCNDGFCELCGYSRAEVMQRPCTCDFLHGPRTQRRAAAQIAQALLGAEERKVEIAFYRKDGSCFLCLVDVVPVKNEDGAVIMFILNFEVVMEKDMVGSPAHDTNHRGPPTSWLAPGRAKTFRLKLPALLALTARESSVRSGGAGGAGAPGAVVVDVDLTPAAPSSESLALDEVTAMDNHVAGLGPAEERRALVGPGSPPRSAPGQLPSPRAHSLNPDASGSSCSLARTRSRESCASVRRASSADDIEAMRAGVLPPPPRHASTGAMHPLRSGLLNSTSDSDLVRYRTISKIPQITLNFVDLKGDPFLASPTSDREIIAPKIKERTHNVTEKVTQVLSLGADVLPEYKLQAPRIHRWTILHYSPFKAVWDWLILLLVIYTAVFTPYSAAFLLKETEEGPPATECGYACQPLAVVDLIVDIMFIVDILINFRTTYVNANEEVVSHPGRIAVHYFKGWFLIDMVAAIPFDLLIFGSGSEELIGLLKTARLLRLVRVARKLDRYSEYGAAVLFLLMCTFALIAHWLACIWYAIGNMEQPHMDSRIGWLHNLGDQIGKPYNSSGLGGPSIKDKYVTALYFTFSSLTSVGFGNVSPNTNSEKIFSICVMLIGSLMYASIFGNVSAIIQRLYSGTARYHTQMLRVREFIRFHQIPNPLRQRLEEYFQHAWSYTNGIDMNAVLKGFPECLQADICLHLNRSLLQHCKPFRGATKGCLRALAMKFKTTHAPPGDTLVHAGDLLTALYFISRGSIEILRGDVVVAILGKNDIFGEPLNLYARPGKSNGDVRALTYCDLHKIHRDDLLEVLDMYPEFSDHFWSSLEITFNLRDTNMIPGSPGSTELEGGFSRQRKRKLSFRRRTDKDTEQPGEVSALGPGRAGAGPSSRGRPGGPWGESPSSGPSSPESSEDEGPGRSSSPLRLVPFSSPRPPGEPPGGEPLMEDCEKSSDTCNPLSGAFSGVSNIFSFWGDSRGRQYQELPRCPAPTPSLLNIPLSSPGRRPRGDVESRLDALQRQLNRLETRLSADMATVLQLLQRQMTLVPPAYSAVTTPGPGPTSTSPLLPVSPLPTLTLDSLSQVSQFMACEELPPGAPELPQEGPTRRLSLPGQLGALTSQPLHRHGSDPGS
Sequence of CYP2D6 (P10635 whole entry): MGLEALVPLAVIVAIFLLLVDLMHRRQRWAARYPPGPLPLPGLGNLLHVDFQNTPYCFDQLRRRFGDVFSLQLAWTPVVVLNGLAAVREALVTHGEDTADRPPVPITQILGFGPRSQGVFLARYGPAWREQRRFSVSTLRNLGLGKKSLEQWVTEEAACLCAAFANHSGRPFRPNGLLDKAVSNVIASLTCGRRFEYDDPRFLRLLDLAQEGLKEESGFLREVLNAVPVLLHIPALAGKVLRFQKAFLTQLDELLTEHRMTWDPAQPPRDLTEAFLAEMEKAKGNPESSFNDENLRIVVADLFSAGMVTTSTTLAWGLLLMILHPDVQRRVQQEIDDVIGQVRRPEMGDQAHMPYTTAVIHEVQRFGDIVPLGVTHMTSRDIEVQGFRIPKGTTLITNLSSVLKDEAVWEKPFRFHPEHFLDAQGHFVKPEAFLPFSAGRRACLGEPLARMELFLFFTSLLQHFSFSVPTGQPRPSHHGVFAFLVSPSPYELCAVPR
Sequence of CYP3A4 (P08684 whole entry): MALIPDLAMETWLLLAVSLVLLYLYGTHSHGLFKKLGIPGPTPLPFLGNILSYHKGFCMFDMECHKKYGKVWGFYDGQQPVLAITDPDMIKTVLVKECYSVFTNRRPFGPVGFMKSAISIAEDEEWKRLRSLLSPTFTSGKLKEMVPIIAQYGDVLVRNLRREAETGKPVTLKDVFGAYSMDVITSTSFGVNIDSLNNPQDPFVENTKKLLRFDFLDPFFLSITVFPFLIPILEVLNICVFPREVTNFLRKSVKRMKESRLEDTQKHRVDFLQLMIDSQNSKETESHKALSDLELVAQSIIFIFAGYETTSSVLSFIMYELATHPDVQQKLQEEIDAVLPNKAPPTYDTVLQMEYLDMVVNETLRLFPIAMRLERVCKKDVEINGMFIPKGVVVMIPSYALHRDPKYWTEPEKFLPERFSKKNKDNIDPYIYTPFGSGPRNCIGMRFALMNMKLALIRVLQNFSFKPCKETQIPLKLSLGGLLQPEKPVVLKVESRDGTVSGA

The pIC50 is the negative decadic logarithm of the IC50, by convention in mol/L. Broadly, the Papp A→B is how fast a substance crosses the layer from the apical side. The Papp B→A is how fast a substance crosses the layer from the basolateral side. A word on the efflux ratio: it is a quotient of directional permeabilities that is used to spot active efflux. As usually defined, the inhibition is how much of the control response was suppressed. In general, half-life refers to the time in which the quantity being followed falls by half. A high value points to slow decline. The Vd is a proportionality between amount in the body and measured concentration, not a real space. High values mean extensive tissue distribution, low ones confinement near the circulation. In general, Cmax refers to the highest concentration seen after dosing. On to `N#Cc1c(N2CCOCC2)sc(-c2nc[nH]n2)c1-c1ccc(NC(=O)Nc2ccccc2Cl)cc1`, for which the negative logarithm of the IC50 (pIC50) was 5.74 in series [1], 5.97 in the series on NCI-H1975 and under 4.52 in series [13]. Further, in series [2], the Papp A→B at 2 h, 2 µM came to 7.8 ×10⁻⁶ cm/s. Moreover, in [3], the Papp B→A at 2 h, 2 µM is 8.4 ×10⁻⁶ cm/s. Further, the efflux ratio at 2 h, 2 µM in [4] worked out at 1.08. The inhibition at 10 min, 10 µM against CYP2D6 was determined as 28%; on CYP3A4 it was 1.5%. In [5], the half-life is 1.98 h. This compound also registered a Vd in [6] of 8.6 L/kg. In addition, the concentration in series [7] peaked (Cmax) at 2570 ng/mL. Also, the remaining at 1 h, 1 µM worked out at 42.6% in series [8] and 47.8% in [12]. Further, the inhibition in series [9] amounted to 90%; in series [10], 78%; in series [11] it was 58%.
